Measured values taken from ChEMBL document CHEMBL1154855 (Eur J Med Chem, 2010).
Values after ≈ are worked out from the molar mass of the structure shown.

What was measured:
Human alphaherpesvirus 1 [1] = experiment: Antiviral activity against acyclovir-sensitive Herpes simplex virus 1 KOS infected in HEL cells assessed as protection from virus-induced cytopathogenicity after 2 to 3 days by MTT assay; assay type: functional, organism-based; conditions: Human alphaherpesvirus 1, KOS
HEL [2] = experiment: Cytotoxicity against Herpes simplex virus 2 G infected HEL cells by trypan blue exclusion method; assay type: cell-based; conditions: human, hel
How it was run: (§1)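 Uninfected confluent cultures were run in parallel with the infected cultures. Medium was replaced by 1 ml maintenance medium with serial compound concentrations; cell controls received no compound. Cultures were incubated at 37 °C. After 2 and 7 days, compound was withdrawn and viability was determined by trypan blue exclusion.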

Human alphaherpesvirus 1 [3] = experiment: Antiviral activity against Herpes simplex virus 1 KOS infected in HEL cells assessed as protection from virus-induced cytopathogenicity after 2 to 3 days by MTT assay; assay type: functional, organism-based; conditions: Human alphaherpesvirus 1, KOS
Influenza A virus [4] = experiment: Antiviral activity against Influenza A virus H1N1 infected in MDCK cells assessed as protection from virus-induced cytopathogenicity after 6 to 7 days by MTT assay; assay type: functional, organism-based
[5] = system: Vesicular stomatitis virus; experiment: Antiviral activity against VSV infected in human HeLa cells assessed as protection from virus-induced cytopathogenicity after 1 to 2 days by MTT assay; assay type: functional, organism-based
MDCK [6] = experiment: Cytotoxicity against Influenza A virus subtype H1N1 infected MDCK cells by trypan blue exclusion method; assay type: cell-based, Canis lupus familiaris; conditions: dog
HeLa [7] = experiment: Cytotoxicity against VSV infected human HeLa cells by trypan blue exclusion method; assay type: cell-based; conditions: hela; how it was run: as §1
Coxsackievirus B4 [8] = experiment: Antiviral activity against Human coxsackievirus B4 infected in african green monkey Vero cells assessed as protection from virus-induced cytopathogenicity after 2 days by MTT assay; assay type: functional, organism-based; conditions: Enterovirus B, 48 h
Proteus mirabilis = experiment: Antibacterial activity against Proteus mirabilis after 24 hrs by broth microdilution method; assay type: functional
How it was run: (§2)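 Clinical isolates. Each dilution received 100 μl of 0.5 McFarland fresh culture. Solvent (DMSO), growth and standard controls were included. Tubes were incubated at 37 °C for 24 h. MIC is the highest dilution showing no turbidity. Tests were run in triplicate, with at least two repetitions.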

HEL [9] = experiment: Cytotoxicity against Vaccinia virus infected HEL cells by trypan blue exclusion method; assay type: cell-based; conditions: human, hel; how it was run: as §1
HeLa [10] = experiment: Cytotoxicity against Human coxsackievirus B4 infected human HeLa cells by trypan blue exclusion method; assay type: cell-based; conditions: hela; how it was run: as §1
[11] = Cytotoxicity against Feline coronavirus infected cat CRFK cells by trypan blue exclusion method; assay type: cell-based, Felis catus; conditions: crfk; how it was run: as §1
Human alphaherpesvirus 2 = experiment: Antiviral activity against Herpes simplex virus 2 G infected in HEL cells assessed as protection from virus-induced cytopathogenicity after 2 to 3 days by MTT assay; assay type: functional, organism-based; conditions: Human alphaherpesvirus 2, strain G
Vero [12] = experiment: Cytotoxicity against PIV 3 infected african green monkey Vero cells by trypan blue exclusion method; assay type: cell-based; conditions: chlorocebus sabaeus, vero; how it was run: as §1
Streptococcus viridans = experiment: Antibacterial activity against Streptococcus viridans after 24 hrs by broth microdilution method; assay type: functional; how it was run: as §2
Vero [13] = experiment: Cytotoxicity against Human coxsackievirus B4 infected african green monkey Vero cells by trypan blue exclusion method; assay type: cell-based; conditions: chlorocebus sabaeus, vero; how it was run: as §1
[14] = system: Mammalian orthoreovirus 1; experiment: Antiviral activity against Reovirus 1 infected in african green monkey Vero cells assessed as protection from virus-induced cytopathogenicity after 6 to 7 days by MTT assay; assay type: functional, organism-based; conditions: Mammalian orthoreovirus 1, Vero
MDCK [15] = experiment: Cytotoxicity against Influenza A virus subtype H3N2 infected MDCK cells by trypan blue exclusion method; assay type: cell-based, Canis lupus familiaris; conditions: dog
Vero [16] = experiment: Cytotoxicity against Punta Toro virus infected african green monkey Vero cells by trypan blue exclusion method; assay type: cell-based; conditions: chlorocebus sabaeus, vero; how it was run: as §1
HEL [17] = experiment: Cytotoxicity against Herpes simplex virus 1 KOS infected HEL cells by trypan blue exclusion method; assay type: cell-based; conditions: human, hel; how it was run: as §1
Feline coronavirus = experiment: Antiviral activity against Feline coronavirus infected in cat CRFK cells assessed as protection from virus-induced cytopathogenicity by MTT assay; assay type: functional, organism-based; conditions: Alphacoronavirus 1, CRFK
Punta Toro virus = experiment: Antiviral activity against Punta Toro virus infected in african green monkey Vero cells assessed as protection from virus-induced cytopathogenicity by MTT assay; assay type: functional, organism-based
Vero [18] = experiment: Cytotoxicity against Reovirus 1 infected african green monkey Vero cells by trypan blue exclusion method; assay type: cell-based; conditions: chlorocebus sabaeus, vero; how it was run: as §1
Human respirovirus 3 = experiment: Antiviral activity against PIV 3 infected in african green monkey Vero cells assessed as protection from virus-induced cytopathogenicity after 6 to 7 days by MTT assay; assay type: functional, organism-based; conditions: Human respirovirus 3, Vero
MDCK [19] = experiment: Cytotoxicity against Influenza B virus infected MDCK cells by trypan blue exclusion method; assay type: cell-based, Canis lupus familiaris; conditions: dog
HEL [20] = experiment: Cytotoxicity against acyclovir-sensitive Herpes simplex virus 1 KOS infected HEL cells by trypan blue exclusion method; assay type: cell-based; conditions: human; how it was run: as §1
HeLa [21] = experiment: Cytotoxicity against Respiratory syncytial virus infected human HeLa cells by trypan blue exclusion method; assay type: cell-based; conditions: hela; how it was run: as §1
Sindbis virus = experiment: Antiviral activity against Sindbis virus infected in african green monkey Vero cells assessed as protection from virus-induced cytopathogenicity after 2 to 3 days by MTT assay; assay type: functional, organism-based
HEL [22] = experiment: Cytotoxicity against VSV infected HEL cells by trypan blue exclusion method; assay type: cell-based; conditions: human, hel; how it was run: as §1
Coxsackievirus B4 [23] = experiment: Antiviral activity against Human coxsackievirus B4 infected in human HeLa cells assessed as protection from virus-induced cytopathogenicity after 2 days by MTT assay; assay type: functional, organism-based; conditions: Enterovirus B, 48 h
Influenza A virus [24] = experiment: Antiviral activity against Influenza A virus H3N2 infected in MDCK cells assessed as protection from virus-induced cytopathogenicity after 6 to 7 days by MTT assay; assay type: functional, organism-based
[25] = Cytotoxicity against Feline herpesvirus infected cat CRFK cells by trypan blue exclusion method; assay type: cell-based, Felis catus; conditions: crfk; how it was run: as §1
Felid alphaherpesvirus 1 = experiment: Antiviral activity against Feline herpesvirus infected in cat CRFK cells assessed as protection from virus-induced cytopathogenicity by MTT assay; assay type: functional, organism-based; conditions: Felid alphaherpesvirus 1, CRFK
Vero [26] = experiment: Cytotoxicity against Sindbis virus infected african green monkey Vero cells by trypan blue exclusion method; assay type: cell-based; conditions: chlorocebus sabaeus, vero; how it was run: as §1
[27] = system: Respiratory syncytial virus; experiment: Antiviral activity against Respiratory syncytial virus infected in human HeLa cells assessed as protection from virus-induced cytopathogenicity after 4 days by MTT assay; assay type: functional, organism-based; conditions: 96 h
Influenza B virus = experiment: Antiviral activity against Influenza B virus infected in MDCK cells assessed as protection from virus-induced cytopathogenicity after 6 to 7 days by MTT assay; assay type: functional, organism-based
Escherichia coli = experiment: Antibacterial activity against Escherichia coli after 24 hrs by broth microdilution method; assay type: functional; how it was run: as §2
Klebsiella pneumoniae = experiment: Antibacterial activity against Klebsiella pneumoniae after 24 hrs by broth microdilution method; assay type: functional; how it was run: as §2

COc1cc(/C=C/C(=O)CC(=O)/C=C/c2ccc(O)c(OC)c2)ccc1O [CURCUMIN]
EC50 (Human alphaherpesvirus 1 [1]): 10 nM | CC50 (HEL [2]): > 2 nM | EC50 (Human alphaherpesvirus 1 [3]): > 10 nM | EC50 (Influenza A virus [4]): > 271 nM | EC50 [5]: > 10 nM | CC50 (MDCK [6]): > 92 nM | CC50 (HeLa [7]): ≥ 10 nM | EC50 (Coxsackievirus B4 [8]): > 10 nM | MIC (Proteus mirabilis; Proteus mirabilis, 24 h, read-out: MIC): 1.23 µM (≈ 0.453 µg/mL) | CC50 (HEL [9]): > 2 nM | CC50 (HeLa [10]): ≥ 10 nM | CC50 [11]: > 271 nM | EC50 (Human alphaherpesvirus 2): 10 nM | CC50 (Vero [12]): 54 nM | MIC (Streptococcus viridans; Streptococcus viridans, 24 h, read-out: MIC): 2.47 µM (≈ 0.91 µg/mL) | CC50 (Vero [13]): 54 nM | EC50 [14]: > 10 nM | CC50 (MDCK [15]): > 92 nM | CC50 (Vero [16]): 54 nM | CC50 (HEL [17]): ≥ 10 nM | EC50 (Feline coronavirus): > 271 nM | EC50 (Punta Toro virus): > 10 nM | CC50 (Vero [18]): 54 nM | EC50 (Human respirovirus 3): > 10 nM | CC50 (MDCK [19]): > 92 nM | CC50 (HEL [20]): > 2 nM | CC50 (HeLa [21]): ≥ 10 nM | EC50 (Sindbis virus): > 10 nM | CC50 (HEL [22]): > 2 nM | EC50 (Coxsackievirus B4 [23]): > 10 nM | EC50 (Influenza A virus [24]): > 271 nM | CC50 [25]: > 271 nM | EC50 (Felid alphaherpesvirus 1): > 271 nM | CC50 (Vero [26]): 54 nM | EC50 [27]: > 10 nM | EC50 (Influenza B virus): > 271 nM

GENTAMICIN SULFATE
MIC (Proteus mirabilis): > 1.73 µM | MIC (Streptococcus viridans): > 1.73 µM | MIC (Escherichia coli): > 1.73 µM | MIC (Klebsiella pneumoniae): > 1.73 µM
